Experimental data as given in ChEMBL document CHEMBL1124614, “A carboxy-terminus truncated analogue of angiotensin II, [Sar1]angiotensin II-(1-7)-amide, provides an entry to a new class of angiotensin II antagonists” (J Med Chem, 1989).
Peptide text beside a SMILES is read from it.

Columns and labels:
[1] = test system: Rattus norvegicus; assay: Variation in mean arterial pressure produced by angiotensin II, 10 min after administration (dose: 60 ug/kg/min) in rats; 61/5; format: functional, Artery
Procedure, shortened: (§1)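 Rats were anesthetized and ganglion-blocked. Antagonist was given by iv infusion in µg/kg per min. The pressor response to angiotensin II (30 ng/kg iv) was measured before infusion, during infusion, and 5, 10, 20, 40 and 60 min after it. Responses are given as % of the pre-infusion control, as mean ± SEM, with n = 4–6 rats.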

[2] = test system: Rattus norvegicus; assay: Variation in mean arterial pressure, produced by angiotensin II upon administration at 60 ug/kg/min in rats; 6/3; format: functional, Artery; procedure, shortened: as §1
[3] = species: Rattus norvegicus; assay: Concentration at which compound antagonizes increase in arterial pressure produced by angiotensin II; settings: Artery
[4] = test system: Rattus norvegicus; assay: Variation in mean arterial pressure produced by angiotensin II, 40 min after administration (dose: 60 ug/kg/min) in rats; 91/4; format: functional, Artery; procedure, shortened: as §1
[5] = test system: Rattus norvegicus; assay: Variation in mean arterial pressure produced by angiotensin II, 20 min after administration (dose: 60 ug/kg/min) in rats; 78/5; format: functional, Artery; procedure, shortened: as §1
[6] = test system: Rattus norvegicus; assay: Variation in mean arterial pressure produced by angiotensin II, 5 min after administration (dose: 60 ug/kg/min) in rats; 50/5; format: functional, Artery; procedure, shortened: as §1
[7] = species: Oryctolagus cuniculus; assay: Tested for antagonist activity in rabbit aortic rings, pA2 values were determined from Schild plots.; format: functional; settings: Aorta, read-out: pA2 (converted)
Procedure, shortened: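 Isolated rabbit aortic rings were used and contraction was recorded. Agonist activity was tested up to 10⁻⁵ M. For antagonism, angiotensin II concentration-response curves were run with and without three antagonist concentrations. pD2 was taken from the curves and pA2 from Schild plots fitted by least squares.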

[8] = test system: Rattus norvegicus; assay: Variation in mean arterial pressure produced by angiotensin II, 60 min after administration (dose: 60 ug/kg/min) in rats; 91/5; format: functional, Artery; procedure, shortened: as §1
[9] = species: Canis familiaris; assay: Antagonistic effect on aldosterone secretion by zona glomerulosa cells from canine adrenal glands; format: functional; settings: Canis lupus familiaris; Adrenal gland
[10] = test system: Rattus norvegicus; assay: Variation in mean arterial pressure produced by angiotensin II, 10 min after administration (dose 10 ug/kg/min) in rats; 50/5; format: functional, Artery; procedure, shortened: as §1
[11] = test system: Rattus norvegicus; assay: Variation in mean arterial pressure produced by angiotensin II, 20 min after administration (dose 10 ug/kg/min) in rats; 78/5; format: functional, Artery; procedure, shortened: as §1
[12] = test system: Rattus norvegicus; assay: Variation in mean arterial pressure produced by angiotensin II, 40 min after administration (dose 10 ug/kg/min) in rats; 96/4; format: functional, Artery; procedure, shortened: as §1
[13] = test system: Rattus norvegicus; assay: Variation in mean arterial pressure produced by angiotensin II, 60 min after administration (dose 10 ug/kg/min) in rats; 94/6; format: functional, Artery; procedure, shortened: as §1
[14] = test system: Rattus norvegicus; assay: Variation in mean arterial pressure produced by angiotensin II, 5 min after administration (dose 10 ug/kg/min) in rats; 29/5; format: functional, Artery; procedure, shortened: as §1
[15] = test system: Rattus norvegicus; assay: Variation in mean arterial pressure, produced by angiotensin II upon administration at 10 ug/kg/min in rats; format: functional, Artery; procedure, shortened: as §1
[16] = test system: Rattus norvegicus; assay: Variation in mean arterial pressure produced by angiotensin II, 10 min after administration (dose 30 ug/kg/min) in rats; 63/3; format: functional, Artery; procedure, shortened: as §1
[17] = test system: Rattus norvegicus; assay: Variation in mean arterial pressure, produced by angiotensin II upon administration at 30 ug/kg/min in rats; format: functional, Artery; procedure, shortened: as §1
[18] = test system: Rattus norvegicus; assay: Variation in mean arterial pressure produced by angiotensin II, 60 min after administration (dose 30 ug/kg/min) in rats; 97/3; format: functional, Artery; procedure, shortened: as §1
[19] = test system: Rattus norvegicus; assay: Variation in mean arterial pressure produced by angiotensin II, 40 min after administration (dose 30 ug/kg/min) in rats; 96/4; format: functional, Artery; procedure, shortened: as §1
[20] = test system: Rattus norvegicus; assay: Variation in mean arterial pressure produced by angiotensin II, 5 min after administration (dose 30 ug/kg/min) in rats; 35/1; format: functional, Artery; procedure, shortened: as §1
[21] = test system: Rattus norvegicus; assay: Variation in mean arterial pressure produced by angiotensin II, 20 min after administration (dose 30 ug/kg/min) in rats; 87/4; format: functional, Artery; procedure, shortened: as §1
[22] = Rate constant was determined for the compound; format: ADME

## CC[C@H](C)[C@H](NC(=O)[C@H](Cc1ccc(O)cc1)NC(=O)[C@@H](NC(=O)[C@H](CCCN=C(N)N)NC(=O)CNC)C(C)C)C(=O)N[C@@H](Cc1c[nH]cn1)C(=O)N1CCC[C@H]1C(N)=O
[1]
  Control: 61%
[2]
  Control: 6%
[3]
  Concentration (ug min-1 kg-1): 60
[4]
  Control: 91%
[5]
  Control: 78%
[6]
  Control: 50%
[7]
  Kb: 23.4 nM
[8]
  Control: 91%

## CC(C)[C@H](NC(=O)[C@H](CCCN=C(N)N)NC(=O)[C@@H](N)CC(=O)O)C(=O)N[C@@H](Cc1ccc(O)cc1)C(=O)N[C@H](C(=O)N[C@@H](Cc1c[nH]cn1)C(=O)N1CCC[C@H]1C(=O)O)C(C)C (H-DRVYVHP-OH)
[9]
  Concentration: 1 mM

## CNCC(=O)N[C@@H](CCCNC(=N)N)C(=O)N[C@H](C(=O)N[C@@H](Cc1ccc(O)cc1)C(=O)N[C@H](C(=O)N[C@@H](Cc1cnc[nH]1)C(=O)N1CCC[C@H]1C(=O)N[C@@H](C)C(=O)O)C(C)C)C(C)C [SARALASIN]
[10]
  Control: 50%
[11]
  Control: 78%
[12]
  Control: 96%
[13]
  Control: 94%
[14]
  Control: 29%
[15]
  Control: 0%

## CC[C@H](C)[C@H](NC(=O)[C@H](Cc1ccc(OC)cc1)NC(=O)[C@@H](NC(=O)[C@H](CCCN=C(N)N)NC(=O)CNC)C(C)C)C(=O)N[C@@H](Cc1c[nH]cn1)C(=O)N1CCC[C@H]1C(=O)N[C@@H](Cc1ccccc1)C(=O)O
[16]
  Control: 63%
[17]
  Control: 0%
[18]
  Control: 97%
[19]
  Control: 96%
[20]
  Control: 35%
[21]
  Control: 87%

## CC[C@H](C)[C@H](NC(=O)[C@H](Cc1ccc(O)cc1)NC(=O)[C@@H](NC(=O)[C@H](CCCNC(=N)N)NC(=O)[C@@H](N)CC(=O)O)C(C)C)C(=O)N[C@@H](Cc1cnc[nH]1)C(=O)N1CCC[C@H]1C(=O)N[C@@H](Cc1ccccc1)C(=O)O [ANGIOTENSIN II]
[22]
  pD2: 8.98
